Series [1] is described as follows: Drug excretion in feces of cynomolgus monkey treated with [14C]CS-1036 at 3 mg/kg, po administered as single dose after 48 hrs by scintillation counting method. The following applies: in vivo.
The nature of series [2]: Drug level in anaerobic culture broth of F344 rat cecal content treated with [14C]CS-1036 at 63.5 uCi/ml after 24 hrs at 35 degC by LC-MS/MS method. The series is classed as ADME. To be noted: in vitro.
The nature of series [3]: Drug level in feces of F344 rat treated with [14C]CS-1036 by LC-MS/MS method. The series is classed as ADME, tissue-based. To be noted: in vivo.
A further series relates to Intestine. As to the kind of experiment: Drug distribution in intestine of F344 rat treated with [14C]CS-1036 at 1 mg/kg, po administered as single dose after 2 to 8 hrs by scintillation counting method. The series is classed as ADME, organism-based. Set-up: dose 1 mg/kg, route oral. The following applies: in vivo.
A short description of series [4]: Drug level in anaerobic culture broth of human feces derived anaerobic culture broth treated with [14C]CS-1036 at 63.5 uCi/ml after 24 hrs at 35 degC by LC-MS/MS method. The series is classed as ADME, tissue-based.
Series [5] can be described thus: Drug distribution in cecum of F344 rat treated with [14C]CS-1036 at 1 mg/kg, po administered as single dose after 6 to 8 hrs by scintillation counting method. Set-up: dose 1 mg/kg, route oral. To be noted: in vivo. The series is classed as ADME, organism-based, Caecum.
Series [6] in a line: Drug level in anaerobic culture broth of monkey feces derived anaerobic culture broth treated with [14C]CS-1036 at 63.5 uCi/ml after 24 hrs at 35 degC by LC-MS/MS method. To be noted: cynomolgus monkey, in vivo.
The next series has as its system Stomach. As to the kind of experiment: Drug distribution in stomach of F344 rat treated with [14C]CS-1036 at 1 mg/kg, po administered as single dose after 2 to 8 hrs by scintillation counting method. To be noted: in vivo. The series is classed as ADME, organism-based. Set-up: dose 1 mg/kg, route oral.
Series [7] can be described thus: Oral bioavailability in rat at 10 mg/kg. It is filed as ADME, organism-based. The following applies: in vivo.
The nature of series [8]: Drug level in urine of po dosed monkey treated with [14C]CS-1036 by LC-MS/MS method. To be noted: cynomolgus monkey, in vivo.
The test system of series [9] is Cynomolgus monkey. Put plainly: Drug level in cynomolgus monkey treated with 3 mg/kg, po CS-1036 administered as single dose assessed as ratio of molar based AUClast by LC-MS/MS method relative to CS-1036. The series is classed as ADME, organism-based, Macaca fascicularis. On the set-up: dose 3 mg/kg, route oral. To be noted: in vivo.
Series [10] is described as follows: Drug level in urine of F344 rat treated with [14C]CS-1036 by LC-MS/MS method. The series is classed as ADME, tissue-based. The following applies: in vivo.
Series [11] relates to Cynomolgus monkey. As to the kind of experiment: Drug level in cynomolgus monkey treated with 10 mg/kg, po CS-1036 administered as single dose assessed as ratio of molar based AUClast by LC-MS/MS method relative to CS-1036. It is filed as ADME, organism-based, Macaca fascicularis. On the set-up: dose 10 mg/kg, route oral. The following applies: in vivo.
Series [12] in a line: Drug excretion in urine of F344 rat treated with [14C]CS-1036 at 1 mg/kg, po administered as single dose after 24 hrs by scintillation counting method. It is filed as ADME, organism-based. Set-up: dose 1 mg/kg, route oral. To be noted: in vivo.
The subject of series [13] is Rattus norvegicus. As to the kind of experiment: Drug level in F344 rat treated with 3 mg/kg, po CS-1036 administered as single dose assessed as ratio of molar based AUClast by LC-MS/MS method relative to CS-1036. It is filed as ADME, organism-based. On the set-up: dose 3 mg/kg, route oral. To be noted: in vivo.
Series [14] can be described thus: Drug excretion in urine of cynomolgus monkey treated with [14C]CS-1036 at 3 mg/kg, po administered as single dose after 48 hrs by scintillation counting method. To be noted: in vivo.
Series [15] deals with Rattus norvegicus. As to the kind of experiment: Drug level in F344 rat treated with 10 mg/kg, iv CS-1036 administered as single dose assessed as ratio of molar based AUClast by LC-MS/MS method relative to CS-1036. The series is classed as ADME, organism-based. Set-up: dose 10 mg/kg, route intravenous. To be noted: in vivo.
For series [16], the system named is Cynomolgus monkey. Put plainly: Drug level in cynomolgus monkey treated with 1 mg/kg, po CS-1036 administered as single dose assessed as ratio of molar based AUClast by LC-MS/MS method relative to CS-1036. The following applies: in vivo. On the set-up: dose 1 mg/kg, route oral. The series is classed as ADME, organism-based, Macaca fascicularis.
A short description of series [17]: Drug distribution in cecum of F344 rat treated with [14C]CS-1036 at 1 mg/kg, po administered as single dose after 8 hrs by scintillation counting method. It is filed as ADME, organism-based, Caecum. Set-up: dose 1 mg/kg, route oral. The following applies: in vivo.
The subject of series [18] is Rattus norvegicus. Put plainly: Drug level in F344 rat treated with 3 mg/kg, iv CS-1036 administered as single dose assessed as ratio of molar based AUClast by LC-MS/MS method relative to CS-1036. The series is classed as ADME, organism-based. To be noted: in vivo. Set-up: dose 3 mg/kg, route intravenous.
Series [19] relates to Rattus norvegicus. As to the kind of experiment: Drug level in F344 rat treated with 0.3 mg/kg, po CS-1036 administered as single dose assessed as ratio of molar based AUClast by LC-MS/MS method relative to CS-1036. The series is classed as ADME, organism-based. Set-up: dose 0.3 mg/kg, route oral. To be noted: in vivo.
Series [20] is described as follows: Drug level in urine of po dosed F344 rat treated with [14C]CS-1036 by LC-MS/MS method. It is filed as ADME, organism-based. The following applies: in vivo.
Series [21] can be described thus: Cmax in rat at 10 mg/kg, po. It is filed as ADME, organism-based. Set-up: dose 10 mg/kg, route oral. To be noted: in vivo.
The next series is filed under the species Mus musculus. As to the kind of experiment: Inhibition of glycogen phosphorylase in ob/ob mouse. The series is classed as functional, organism-based.
The nature of series [22]: Drug distribution in cecum of F344 rat treated with [14C]CS-1036 at 1 mg/kg, po administered as single dose by scintillation counting method. The series is classed as ADME, organism-based, Caecum. On the set-up: dose 1 mg/kg, route oral. To be noted: in vivo, TDE = time-dependent effect. Summed up: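 [14C]-labelled drug (1 mg/kg, 42.4 µCi/kg) was given orally to fasted F344 rats (148–168 g, n = 3). Contents of stomach, duodenum+jejunum, ileum and cecum were washed out with water at 0.5–8 h, homogenized, solubilized and counted by liquid scintillation. Results are % of dose, mean ± S.D.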

Series [23] deals with Rattus norvegicus. Put plainly: Drug level in F344 rat treated with 1 mg/kg, po CS-1036 administered as single dose assessed as ratio of molar based AUClast by LC-MS/MS method relative to CS-1036. The series is classed as ADME, organism-based. The following applies: in vivo. On the set-up: dose 1 mg/kg, route oral.
Series [24] concerns Rattus norvegicus. Put plainly: Drug level in F344 rat treated with 10 mg/kg, po CS-1036 administered as single dose assessed as ratio of molar based AUClast by LC-MS/MS method relative to CS-1036. The series is classed as ADME, organism-based. Set-up: dose 10 mg/kg, route oral. The following applies: in vivo.
Series [25] is described as follows: Drug metabolism in anaerobic culture broth of F344 rat cecal content assessed as N-acetyl [14C]CS-1036 formation at 63.5 uCi/ml after 24 hrs at 35 degC by LC-MS/MS method. The series is classed as ADME.

One may read the bioavailability as dose-corrected exposure relative to a reference, in per cent. A word on the Cmax: it is the highest concentration seen after dosing. As a reminder, the Ki is a dissociation constant, usually derived from enzyme kinetics or from competition with a known ligand.

SMILES strings stand for the structures.

`CC(=O)N1C[C@@H](O)[C@H](O)[C@H]1CO` gave a Drug excretion in [1] of 17.8%. Also, the Drug metabolism result in series [2] is listed as “metabolite_detected”; in series [3] it was “metabolite_detected”; in the series on Intestine, “metabolite_not_detected”; in series [4] it was “metabolite_detected”; in series [6], “metabolite_detected”; in the series with Stomach it was “metabolite_not_detected”. The Drug uptake in [5] is reported as 1.7%.

In the case of `OC[C@H]1NC[C@@H](O)[C@@H]1O`, the Drug excretion in series [1] is reported as 9.7%; in series [12] it was 5.3%; in series [14] it was 2.2%. The molecule also registered a bioavailability in series [7] of 89%. Further, the Drug metabolism result in [2], in [8], in series [10], in series [3], in series [20] and in series [4] was “metabolite_detected” in each case. In series [6], the Drug metabolism entry is “metabolite_detected”. Moreover, the Drug uptake is recorded as 83.5% in the series on Cynomolgus monkey [9]; 62.5% in the series on Cynomolgus monkey [11]; under 1% in the series with Intestine; 49.9% in the series with Rattus norvegicus [13]; 0.0172% in the series with Rattus norvegicus [15]; 60.8% in the series on Cynomolgus monkey [16]. For the same molecule, the Drug uptake in series [17] was 7.1%; with Rattus norvegicus [18], 0.00672%; in the series on Rattus norvegicus [19] it was 22.1%; in [22] it was “tde”; in the series with Stomach, under 1%; in the series on Rattus norvegicus [23], 73.4%. Besides, in the series with Rattus norvegicus [24], the Drug uptake was 32.2%. The molecule further yielded a Cmax in series [21] of under 300 nM. The molecule also displayed an inhibition constant (Ki) in the series listed under Mus musculus of 392 nM.

Turning to `CC(=O)N1C[C@@H](O)[C@H](O[C@H]2O[C@H](CO)[C@@H](O[C@@H]3O[C@H](C)[C@@H](O)[C@H](O)[C@H]3O)[C@H](O)[C@H]2O)[C@H]1CO`, the Drug metabolism entry in series [2] and in series [25] was “metabolite_detected” throughout.

The values are drawn from ChEMBL document CHEMBL3526127, “Absorption, elimination, and metabolism of CS-1036, a novel α-amylase inhibitor in rats and monkeys, and the relationship between gastrointestinal distribution and suppression of glucose absorption” (Drug Metab Dispos, 2013).
